Measured values gathered from unrelated publications.
Protocols differ between the studies behind these lines.
DRD2: D(2) dopamine receptor (DRD2, Homo sapiens, UniProt P14416)
EGFR: Epidermal growth factor receptor (EGFR, Homo sapiens, UniProt P00533)

OC(c1ccc(F)cc1)C(F)(F)CCN1CCC(O)(c2ccc(Cl)cc2)CC1 (racemic)  Ki (DRD2; cell-free assay, radioligand): 1.96 µM
O=c1c(O)c(-c2ccc(O)c(O)c2)oc2cc(O)ccc12  Kd (Serine/threonine-protein kinase mTOR (MTOR, Homo sapiens, UniProt P42345); cell-free assay, competition with immobilised ligand): 11 µM
Cl.Cl.N.N.N.N.N.N.N.N.[N-3].[Ru+4].[Ru+4]  IC50 (Calcium uniporter protein, mitochondrial (MCU, Homo sapiens, UniProt Q8NE86); transporter uptake, inhibitor): 0.0086 µM
CC(C)[C@@H]1NC(=O)CCNC(=O)CCNC(=O)[C@H](Cc2ccc(O)cc2)NC(=O)[C@H](Cc2ccc(O)cc2)NC(=O)[C@H](Cc2ccccc2)NC(=O)[C@@H](Cc2ccc(O)cc2)NC(=O)CSC[C@@H](C(=O)NCC(N)=O)NC(=O)CCNC(=O)[C@H](CCCNC(=N)N)NC(=O)[C@H](CCCNC(=N)N)NC(=O)[C@H](Cc2ccc(O)cc2)NC(=O)[C@H](C(C)C)NC(=O)[C@H](C(C)C)NC(=O)[C@H](CC(N)=O)NC1=O  Kd (EGFR; binding, SPR): 1.69 µM
CC[C@H](C)[C@H](NC(=O)[C@@H](N)CCCNC(=N)N)C(=O)N[C@H](C(=O)N1CCC[C@H]1C(=O)N[C@@H](C)C(N)=O)C(C)C  Kd (Sequestosome-1 (SQSTM1, Homo sapiens, UniProt Q13501); binding, MST; pH 7): 0.8 µM
Cc1cc(O)cc(C)c1C[C@H](N)C(=O)N[C@H](C)C(=O)NCC(=O)N[C@@H](Cc1ccc(Cl)cc1)C(=O)N(C)CCC[C@@]1(c2ccc(F)cc2)OCc2cc(C#N)ccc21  Ki (DRD2; ligand displacement, radioligand): 2.2 µM
C=C1C[C@H]2C[C@@H](c3ccc(Br)cc3)OCC[C@@H](O)CC(=O)O[C@@H]([C@@H](C)O)C[C@@H]3C/C(=C\C(=O)OC)[C@H](OC(=O)CCCCCCC)[C@@](O)(O3)C(C)(C)/C=C/[C@@H](C1)O2  Ki (Protein kinase C delta type (PRKCD, Homo sapiens, UniProt Q05655); ligand displacement, radioligand): 0.0022 µM
CC(C)[C@@H]1NC(=O)[C@H](CCCNC(=N)N)NC(=O)[C@H](Cc2ccc(O)cc2)NC(=O)[C@H](C(C)C)NC(=O)[C@H](C(C)C)NC(=O)[C@H](CCCNC(=N)N)NC(=O)[C@H](CC(=O)O)NC(=O)[C@H](CC(=O)O)NC(=O)CCNC(=O)[C@H](Cc2ccc(O)cc2)NC(=O)[C@H](Cc2ccc(O)cc2)NC(=O)[C@H](Cc2ccccc2)NC(=O)[C@@H](Cc2ccc(O)cc2)NC(=O)CSC[C@@H](C(=O)NCC(N)=O)NC(=O)CCNC1=O  Kd (EGFR; binding, SPR): 0.632 µM
